What was measured:
[1] = Percentage unbound in Crl:NMRI(Han) mouse plasma at 1 uM after 5 hrs by equilibrium dialysis method; format: ADME, cell-free
Method in brief: (§1)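 Equilibrium dialysis (12-14 kDa membrane) of plasma or brain homogenate from naïve male Sprague-Dawley rats or Crl:NMRI(Han) mice. Donor side spiked to 1 µM final; receiver phosphate buffer pH 7.4; 37°C for 5 h. Buffer phase quantified by LC-MS. Brain fu corrected for homogenate dilution to intact tissue. Mean of two independent determinations.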

[2] = Total plasma concentration in wild type Sprague-Dawley rat expressing Abcb1a at 5 mg/kg/day administered through continuous minipump treatment for 3 days by UPLC-MS analysis; format: ADME, organism-based; conditions: other: continuous minipump
Method in brief: (§2)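 Drug was infused subcutaneously by osmotic minipump for 3 days to steady state, at 1 µl/h in mice and 10 µl/h in rats, with doses derived from body weight and delivery rate. Animals were decapitated. Plasma came from EDTA trunk blood spun at 5000 g for 10 min at 4 °C. Whole brain was homogenised 1:4 in 70% acetonitrile and the supernatant kept. Samples were protein-precipitated with internal standard and analysed by UPLC. n=3-5, mean ± SEM.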

[3] = Total drug level in wild type Sprague-Dawley rat brain expressing Abcb1a at 5 mg/kg/day administered through continuous minipump treatment for 3 days by UPLC-MS analysis; format: ADME, organism-based; conditions: other: continuous minipump, read-out: Drug uptake; method in brief: as §2
[4] = Total brain to plasma partition coefficient of the compound in wild type Sprague-Dawley rat expressing Abcb1a at 5 mg/kg/day administered through continuous minipump treatment for 3 days; conditions: brain and plasma, other: continuous minipump
[5] = Total plasma concentration in mdr1a-deficient rat at 5 mg/kg/day administered through continuous minipump treatment for 3 days by UPLC-MS analysis; format: ADME, organism-based; conditions: other: continuous minipump; method in brief: as §2
[6] = Total drug level in mdr1a-deficient rat brain at 5 mg/kg/day administered through continuous minipump treatment for 3 days by UPLC-MS analysis; format: ADME, organism-based; conditions: other: continuous minipump, read-out: Drug uptake; method in brief: as §2
[7] = Total brain to plasma partition coefficient of the compound in mdr1a-deficient Sprague-Dawley rat at 5 mg/kg/day administered through continuous minipump treatment for 3 days; conditions: brain and plasma, other: continuous minipump
[8] = Total drug level in wild type Crl:CF1 mouse brain expressing Abcb1a mutant at 4 mg/kg/day administered through continuous minipump treatment for 3 days by UPLC-MS analysis; format: ADME, organism-based; conditions: other: continuous minipump, read-out: Drug uptake; method in brief: as §2
[9] = Total brain to plasma partition coefficient of the compound in wild type Crl:CF1 mouse expressing Abcb1a mutant at 4 mg/kg/day administered through continuous minipump treatment for 3 days; conditions: brain and plasma, other: continuous minipump
[10] = Total plasma concentration in mdr1a-deficient mouse at 4 mg/kg/day administered through continuous minipump treatment for 3 days by UPLC-MS analysis; format: ADME, organism-based; conditions: other: continuous minipump; method in brief: as §2
[11] = Total drug level in mdr1a-deficient mouse brain at 4 mg/kg/day administered through continuous minipump treatment for 3 days by UPLC-MS analysis; format: ADME, organism-based; conditions: other: continuous minipump, read-out: Drug uptake; method in brief: as §2
[12] = Total brain to plasma partition coefficient of the compound in mdr1a-deficient mouse at 4 mg/kg/day administered through continuous minipump treatment for 3 days; conditions: other: continuous minipump
[13] = Percentage unbound in Sprague-Dawley rat plasma at 1 uM after 5 hrs by equilibrium dialysis method; format: ADME, cell-free; method in brief: as §1
[14] = Percentage unbound in Sprague-Dawley rat brain at 1 uM after 5 hrs by equilibrium dialysis method; format: ADME, tissue-based; method in brief: as §1
[15] = Total plasma concentration in wild type Crl:CF1 mouse expressing Abcb1a mutant at 4 mg/kg/day administered through continuous minipump treatment for 3 days by UPLC-MS analysis; format: ADME, organism-based; conditions: other: continuous minipump; method in brief: as §2
[16] = Unbound brain to plasma partition coefficient of the compound in wild type Sprague-Dawley rat expressing Abcb1a at 5 mg/kg/day administered through continuous minipump treatment for 3 days; format: ADME, organism-based; conditions: other: continuous minipump, read-out: K(p,uu,brain)
Method in brief: (§3)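 Kp,uu = Cbrain,total × fu,brain / Cplasma,total × fu,plasma, using steady-state totals from 3-day subcutaneous minipump infusion. Free fractions came from equilibrium dialysis (12-14 kDa membrane) of naive Sprague-Dawley rat or NMRI mouse plasma or brain homogenate spiked to 1 µM final, against pH 7.4 phosphate buffer for 5 h at 37 °C, read by LC-MS and corrected for brain dilution. fu is the mean of two determinations.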

[17] = Unbound brain to plasma partition coefficient of the compound in mdr1a-deficient rat at 5 mg/kg/day administered through continuous minipump treatment for 3 days; format: ADME, organism-based; conditions: other: continuous minipump, read-out: K(p,uu,brain); method in brief: as §3
[18] = Percentage unbound in Crl:NMRI(Han) mouse brain at 1 uM after 5 hrs by equilibrium dialysis method; format: ADME, tissue-based; method in brief: as §1
[19] = Unbound brain to plasma partition coefficient of the compound in wild type Crl:CF1 mouse expressing Abcb1a mutant at 4 mg/kg/day administered through continuous minipump treatment for 3 days; format: ADME, organism-based; conditions: other: continuous minipump, read-out: K(p,uu,brain); method in brief: as §3
[20] = Unbound brain to plasma partition coefficient of the compound in mdr1a-deficient mouse at 4 mg/kg/day administered through continuous minipump treatment for 3 days; format: ADME, organism-based; conditions: other: continuous minipump, read-out: K(p,uu,brain); method in brief: as §3
[21] = Total plasma concentration in wild type Sprague-Dawley rat expressing Abcb1a at 9 mg/kg/day administered through continuous minipump treatment for 3 days by UPLC-MS analysis; format: ADME, organism-based; conditions: other: continuous minipump; method in brief: as §2
[22] = Total drug level in wild type Sprague-Dawley rat brain expressing Abcb1a at 9 mg/kg/day administered through continuous minipump treatment for 3 days by UPLC-MS analysis; format: ADME, organism-based; conditions: other: continuous minipump, read-out: Drug uptake; method in brief: as §2
[23] = Total brain to plasma partition coefficient of the compound in wild type Sprague-Dawley rat expressing Abcb1a at 9 mg/kg/day administered through continuous minipump treatment for 3 days; format: ADME, organism-based; conditions: brain and plasma, other: continuous minipump
[24] = Total plasma concentration in mdr1a-deficient rat at 9 mg/kg/day administered through continuous minipump treatment for 3 days by UPLC-MS analysis; format: ADME, organism-based; conditions: other: continuous minipump; method in brief: as §2
[25] = Total drug level in mdr1a-deficient rat brain at 9 mg/kg/day administered through continuous minipump treatment for 3 days by UPLC-MS analysis; format: ADME, organism-based; conditions: other: continuous minipump, read-out: Drug uptake; method in brief: as §2
[26] = Total brain to plasma partition coefficient of the compound in mdr1a-deficient rat at 9 mg/kg/day administered through continuous minipump treatment for 3 days; format: ADME, organism-based; conditions: brain and plasma, other: continuous minipump
[27] = Total plasma concentration in wild type Crl:CF1 mouse expressing Abcb1a mutant at 12 mg/kg/day administered through continuous minipump treatment for 3 days by UPLC-MS analysis; format: ADME, organism-based; conditions: other: continuous minipump; method in brief: as §2
[28] = Total drug level in wild type Crl:CF1 mouse brain expressing Abcb1a mutant at 12 mg/kg/day administered through continuous minipump treatment for 3 days by UPLC-MS analysis; format: ADME, organism-based; conditions: other: continuous minipump, read-out: Drug uptake; method in brief: as §2
[29] = Total brain to plasma partition coefficient of the compound in wild type Crl:CF1 mouse expressing Abcb1a mutant at 12 mg/kg/day administered through continuous minipump treatment for 3 days; format: ADME, organism-based; conditions: brain and plasma, other: continuous minipump
Method in brief: (§4)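 Rats (SD-Abcb1a knockout or wild-type, 350-500 g) or mice (Crl:CF1-Abcb1a mutant or CF-1 background, 25-45 g) received drug by subcutaneous osmotic minipump (pump content as free base) for 3 days to steady state. After decapitation, trunk EDTA plasma and whole brain (homogenised 1:4 in 70% acetonitrile) were assayed by UPLC. Kp = total brain/total plasma concentration. n=3-5, mean ± SEM.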

[30] = Total plasma concentration in mdr1a-deficient mouse at 12 mg/kg/day administered through continuous minipump treatment for 3 days by UPLC-MS analysis; format: ADME, organism-based; conditions: other: continuous minipump; method in brief: as §2
[31] = Total drug level in mdr1a-deficient mouse brain at 12 mg/kg/day administered through continuous minipump treatment for 3 days by UPLC-MS analysis; format: ADME, organism-based; conditions: other: continuous minipump, read-out: Drug uptake; method in brief: as §2
[32] = Total brain to plasma partition coefficient of the compound in mdr1a-deficient mouse at 12 mg/kg/day administered through continuous minipump treatment for 3 days; format: ADME, organism-based; conditions: other: continuous minipump; method in brief: as §4
[33] = Unbound brain to plasma partition coefficient of the compound in wild type Sprague-Dawley rat expressing Abcb1a at 9 mg/kg/day administered through continuous minipump treatment for 3 days; format: ADME, organism-based; conditions: other: continuous minipump, read-out: K(p,uu,brain)
[34] = Unbound brain to plasma partition coefficient of the compound in mdr1a-deficient rat at 9 mg/kg/day administered through continuous minipump treatment for 3 days; format: ADME, organism-based; conditions: other: continuous minipump, read-out: K(p,uu,brain)
[35] = Unbound brain to plasma partition coefficient of the compound in wild type Crl:CF1 mouse expressing Abcb1a mutant at 12 mg/kg/day administered through continuous minipump treatment for 3 days; format: ADME, organism-based; conditions: other: continuous minipump, read-out: K(p,uu,brain); method in brief: as §3
[36] = Unbound brain to plasma partition coefficient of the compound in mdr1a-deficient mouse at 12 mg/kg/day administered through continuous minipump treatment for 3 days; format: ADME, organism-based; conditions: other: continuous minipump, read-out: K(p,uu,brain); method in brief: as §3

Cc1nc2n(c(=O)c1CCN1CCC(c3noc4cc(F)ccc34)CC1)CCCC2 [RISPERIDONE]
fraction unbound at 5 h, 1 µM [1]: 0.27 | concentration at 72 h [2]: 194 ng/mL | concentration at 72 h [3]: 41 ng/g | Kp at 72 h [4]: 0.22 | concentration at 72 h [5]: 168 ng/mL | concentration at 72 h [6]: 295 ng/g | Kp at 72 h [7]: 1.9 | concentration at 72 h [8]: 21 ng/g | Kp at 72 h [9]: 0.52 | concentration at 72 h [10]: 40 ng/mL | concentration at 72 h [11]: 149 ng/g | Kp at 72 h [12]: 3.8 | fraction unbound at 5 h, 1 µM [13]: 0.11 | fraction unbound at 5 h, 1 µM [14]: 0.09 | concentration at 72 h [15]: 43 ng/mL | Kp uu at 72 h [16]: 0.17 | Kp uu at 72 h [17]: 1.4 | fraction unbound at 5 h, 1 µM [18]: 0.058 | Kp uu at 72 h [19]: 0.11 | Kp uu at 72 h [20]: 0.81

COc1ccc(C(CN(C)C)C2(O)CCCCC2)cc1.Cl (stereo not given) [VENLAFAXINE HYDROCHLORIDE]
fraction unbound at 5 h, 1 µM [1]: > 0.99 | concentration at 72 h [21]: 50 ng/mL | concentration at 72 h [22]: 158 ng/g | Kp at 72 h [23]: 3.3 | concentration at 72 h [24]: 63 ng/mL | concentration at 72 h [25]: 389 ng/g | Kp at 72 h [26]: 6.3 | concentration at 72 h [27]: 85 ng/mL | concentration at 72 h [28]: 403 ng/g | Kp at 72 h [29]: 4.7 | concentration at 72 h [30]: 105 ng/mL | concentration at 72 h [31]: 828 ng/g | Kp at 72 h [32]: 8.3 | fraction unbound at 5 h, 1 µM [13]: 0.64 | fraction unbound at 5 h, 1 µM [14]: 0.092 | Kp uu at 72 h [33]: 0.45 | Kp uu at 72 h [34]: 0.89 | fraction unbound at 5 h, 1 µM [18]: 0.18 | Kp uu at 72 h [35]: 0.86 | Kp uu at 72 h [36]: 1.4
